Measurements of several laboratories.
Each line is one published result; the experiments were not run side by side.
Target: Acetylcholinesterase (ACHE, Homo sapiens, UniProt P22303)

For `Nc1ncc(-c2nc(N3CCOCC3)nc(N3CCOCC3)n2)c(C(F)F)n1`, the remaining activity was 98% (enzyme activity; inhibitor; 10 µM).
The inhibition of `O=C(O)c1ccccc1O` is reported as 1.3% (enzyme activity; inhibitor; Ellman; 20 µM).
With `C=CCn1c2cc(OC(=O)CCN3CCN(Cc4ccccc4)CC3)ccc2c2ccnc(C)c21` the inhibition was 36.4% (enzyme activity; inhibitor; Ellman; 1 µM).
`O=C(Nc1cccnn1)N1CCN([C@@H]2CCOc3cc(C(F)(F)F)ccc32)CC1` has an inhibition of -3% (enzyme activity; inhibitor; 20 µM).
`COCc1c(-c2cc3cc(C)cc(OC)c3s2)c2c(N)ncnn2c1CN1CCNC(=O)C1` gave an inhibition of -1% (enzyme activity; inhibitor; 10 µM).
`c1ccc(C(NCCNC(c2ccccc2)c2ccccc2)c2ccccc2)cc1` gave an inhibition of 13% (enzyme activity; inhibitor; 10 µM).
`CN(CCN1CCC(OC(=O)Nc2ccccc2-c2ccccc2)CC1)C(=O)c1ccc(CN2CCC(C(N)=O)CC2)cc1` has an inhibition of 9% (enzyme activity; inhibitor; 1 µM).
The inhibition of `COc1ccc(S(=O)(=O)N2CCCCC2)cc1C` is reported as under 30% (ligand displacement; radioligand; 10 µM).
For `C[C@H](C(=O)N[C@H]1COc2ccccc2[C@@H]1S(C)(=O)=O)c1ccc(F)cc1`, the inhibition was 1% (enzyme activity; inhibitor; 10 µM).
For `Cc1ncc(C)n2nc(/C=C/c3nc(N4CCCC4)cc(N4CCOCC4)n3)nc12`, the inhibition was 4% (enzyme activity; inhibitor; 10 µM).
`CCN1C(=O)C=CC1=O` has an inhibition of about 20% (enzyme activity; inhibitor; 30 µM).
With `O=C1CN(C(=O)CCn2ccnc2)CC(O)CN1CCc1ccccc1` (stereo not drawn) the inhibition was 21.6% (enzyme activity; inhibitor; Ellman; 10 µM).
`COc1ccc2c(c1)[nH]c1c(C)nccc12` gave an inhibition of 33.8% (enzyme activity; inhibitor; Ellman; 1 µM).
`CCOP(=O)(OCC)Oc1ccc([N+](=O)[O-])cc1` has a kinact/KI of 1510 M⁻¹ s⁻¹ (enzyme activity; inhibitor).
For `Clc1ccc2c(C3CCN(CCc4c[nH]c5ccccc45)CC3)c[nH]c2c1`, the inhibition was 4% (enzyme activity; inhibitor; 10 µM).
